According to publication PMC10267526 (The Journal of Biological Chemistry, 2023):

What was measured:
hTRPML1-nLuc [1] = molecular target: T1, hTRPML1-nLuc (Homo sapiens, UniProt Q9GZU1); test: In-cell BRET competitive displacement of MRC087; type: binding
How it was run: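 hTRPML1-nLuc HEK293T cells (2 × 10^5/100 μl, 48 h post-transfection) in Opti-MEM received tracer at 2.0 μM final and serially diluted test compound (final DMSO 1%). After 2 h incubation, nLuc substrate plus inhibitor was added and emissions read at 460/610 nm. BRET was normalised to probe-only and no-probe wells and fitted for EC50, then converted to KdA by Cheng–Prusoff using tracer Kd. n = 3–4/concentration, three independent experiments.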

hTRPML1-nLuc [2] = molecular target: T1, hTRPML1-nLuc; test: In-cell BRET kinetics of competitive binding; conditions: for koff: read-out: koff of unlabeled compound
How it was run: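 hTRPML1-nLuc HEK293T cells in Opti-MEM were given nLuc substrate plus inhibitor, shaken 5 min and read for a 1-min baseline. The reader then injected tracer (2.0 μM final) premixed with one of two concentrations of unlabeled compound, or DMSO vehicle; 60 μM reference antagonist defined nonspecific binding. Specific BRET versus time was fitted to the Motulsky–Mahan competitive kinetics model with tracer kon/koff obtained separately. n = 6/concentration, single experiment.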

hTRPML1 = conditions: ref [11], [12], cited from earlier work
GCaMP6f-hTRPML1 [3] = molecular target: T2, GCaMP6f-hTRPML1 (Homo sapiens, UniProt Q9GZU1); test: GCaMP6f Ca2+ indicator channel activation assay; type: cell-based
How it was run: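 HEK293T cells were transfected with GCaMP6f-hTRPML1 and seeded at 4 × 10^5 cells/100 μl in poly-D-lysine plates. After 24 h the medium was changed to phenol red-free DMEM, with a further 24 h growth. Plates were equilibrated 10 min at RT and 10 min at 25 °C, followed by a 1-min baseline read every 5 s. The 10× compound in Ca2+-free HEPES buffer was injected and reads continued 6 min (ex 480 ± 25, em 549–562 nm; final DMSO 0.5%). Baseline-normalised AUC was scaled to DMSO (0%) and reference agonist (100%), and EC50 was taken from a nonlinear fit. n = 6/concentration, three independent experiments.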

GCaMP6f-hTRPML1 [4] = molecular target: T2, GCaMP6f-hTRPML1; test: GCaMP6f Ca2+ indicator channel assay; type: cell-based
How it was run: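 GCaMP6f-hTRPML1-transfected HEK293T cells were preincubated 10 min at RT with test compound. After a 1-min baseline (reads every 5 s), reference agonist was injected at 25 μM final and fluorescence recorded a further 6 min (ex 480 ± 25, em 549–562 nm; 0.5% DMSO). Compounds were diluted in nominally Ca2+-free HEPES-buffered solution. Baseline-normalised AUC was scaled to DMSO and agonist controls, and IC50 was derived by nonlinear fit. n = 6/concentration, two independent experiments.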

T1 sequence (Q9GZU1 whole entry): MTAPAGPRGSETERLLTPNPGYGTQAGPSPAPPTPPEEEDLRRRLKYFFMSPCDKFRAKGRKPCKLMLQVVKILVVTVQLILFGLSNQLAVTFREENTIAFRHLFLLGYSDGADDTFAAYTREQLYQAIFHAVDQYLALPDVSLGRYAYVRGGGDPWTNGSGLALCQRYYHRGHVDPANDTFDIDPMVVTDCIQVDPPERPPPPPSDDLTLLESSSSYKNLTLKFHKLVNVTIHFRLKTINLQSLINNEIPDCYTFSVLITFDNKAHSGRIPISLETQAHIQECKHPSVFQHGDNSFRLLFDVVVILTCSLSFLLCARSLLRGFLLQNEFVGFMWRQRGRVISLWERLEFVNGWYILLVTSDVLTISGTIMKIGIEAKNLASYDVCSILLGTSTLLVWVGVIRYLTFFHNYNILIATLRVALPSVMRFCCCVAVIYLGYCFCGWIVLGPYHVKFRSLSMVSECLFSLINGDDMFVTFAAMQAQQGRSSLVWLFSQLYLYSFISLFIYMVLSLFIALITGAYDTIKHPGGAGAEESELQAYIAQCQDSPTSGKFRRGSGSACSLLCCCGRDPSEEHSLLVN
T2 sequence (Q9GZU1 whole entry): as above

SMILES	Kd (hTRPML1-nLuc [1])	Kd (hTRPML1-nLuc [2])	residence time (hTRPML1-nLuc [2])	koff (hTRPML1-nLuc [2])	EC50 (hTRPML1; read-out: EC50 in previous studies)	EC50 (GCaMP6f-hTRPML1 [3])	kon (hTRPML1-nLuc [2]; read-out: kon of unlabeled compound)	IC50 (hTRPML1; read-out: IC50 in previous studies)	IC50 (GCaMP6f-hTRPML1 [4])
CC1CC(C)(C)N(C(=O)CN2C(=O)c3ccccc3C2=O)c2ccccc21 (stereo not shown) [compound 1, 2-(2-oxo-2-(2,2,4-trimethyl-3,4-dihydroquinolin-1(2H)-yl)ethyl)isoindoline-1,3-dione]	19.8 ± 1.8 µM	37.3 µM	1.5 min	0.0108 s⁻¹	9.7 µM	13 ± 3.1 µM			
COc1ccccc1N1CCN(c2ccccc2NS(=O)(=O)c2ccccc2)CC1 [compound 8, N-(2-(4-(2-methoxyphenyl)piperazin-1-yl)phenyl)benzenesulfonamide]	2.8 ± 1.2 µM	1 µM	1.5 min	0.0112 s⁻¹			10700 M⁻¹ s⁻¹	1.8 µM	2.8 ± 0.2 µM
